Active and inactive are the calls of the source. No cut-off for these calls is given here. Where a SMILES comes first, the peptide text is derived from it. The star is where a group is joined. Cbz = O=C(OCc1ccccc1)*; CH2F = FC*
Target: T1, Receptor-interacting serine/threonine-protein kinase 1 (Homo sapiens) (UniProt Q13546)
T1 sequence (whole entry): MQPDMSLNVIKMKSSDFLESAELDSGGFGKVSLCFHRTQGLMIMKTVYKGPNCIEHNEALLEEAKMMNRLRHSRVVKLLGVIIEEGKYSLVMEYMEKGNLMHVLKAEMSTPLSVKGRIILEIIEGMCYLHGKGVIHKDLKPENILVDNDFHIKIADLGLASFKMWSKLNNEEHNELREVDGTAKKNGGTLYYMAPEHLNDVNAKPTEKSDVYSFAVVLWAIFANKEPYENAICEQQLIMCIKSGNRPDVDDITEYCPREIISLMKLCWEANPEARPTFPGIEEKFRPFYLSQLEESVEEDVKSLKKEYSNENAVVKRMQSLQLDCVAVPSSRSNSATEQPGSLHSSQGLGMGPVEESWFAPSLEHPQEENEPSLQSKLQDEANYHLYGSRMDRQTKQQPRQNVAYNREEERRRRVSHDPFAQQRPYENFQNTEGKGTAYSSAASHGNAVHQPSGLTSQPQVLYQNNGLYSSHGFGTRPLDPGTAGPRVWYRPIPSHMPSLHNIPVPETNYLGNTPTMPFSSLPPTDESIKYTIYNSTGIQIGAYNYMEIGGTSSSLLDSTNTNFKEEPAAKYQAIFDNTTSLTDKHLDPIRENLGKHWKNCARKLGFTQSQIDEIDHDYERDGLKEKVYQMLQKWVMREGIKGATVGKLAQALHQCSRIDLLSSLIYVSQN
Assay: Inhibition of RIPK1 in human FADD-deficient Jurkat I 2.1 cells assessed as protection against TNFalpha-induced necroptosis by measuring remaining viable cells at 10 uM measured after 24 hrs by MTS assay relative to TNFalpha
Type: cell-based
Settings: not given
How it was run: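 FADD-deficient Jurkat cells co-treated 24 h with 10 ng/ml human recombinant TNF-α and 10 μM compound; MTS viability normalized to DMSO control (100%); protection delta = viability with TNF-α plus compound minus viability with TNF-α alone (negative if toxic); n = 3.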
`CCCCNc1nc2ccc(C#N)cc2[nH]1` showed an Activity of 6.3%.
For `CCNc1nc2ccc(-c3ccccc3Cl)cc2[nH]1`, the Activity was 4.9%.
With `O=[N+]([O-])c1cccc2nc(Nc3ccccc3)[nH]c12` the Activity was 0%.
`N#Cc1ccc(Nc2nc3ccc([N+](=O)[O-])cc3[nH]2)cc1` gave an Activity of -31.4%.
In the case of `CCNc1nc2ccc([N+](=O)[O-])cc2[nH]1`, the Activity is reported as 6.4%.
For `CN(C)c1ccc(Nc2nc3ccc([N+](=O)[O-])cc3[nH]2)cc1`, the Activity was 14%.
Compound `O=[N+]([O-])c1ccc2nc(NCc3ccccc3)[nH]c2c1` has an Activity of 9%.
In the case of `CC(C)Nc1nc2ccc([N+](=O)[O-])cc2[nH]1`, the Activity is reported as 16.2%.
`CCCCNc1nc2ccc([N+](=O)[O-])cc2s1` showed an Activity of 28%.
In the case of `CCNc1nc2ccc(-c3cccc([N+](=O)[O-])c3)cc2[nH]1`, the Activity is reported as -19.4%.
`COCCNc1nc2ccc([N+](=O)[O-])cc2[nH]1` showed an Activity of 5.6%.
`CCCCNc1nc2ccc(-c3cccc(OC)c3)cc2[nH]1` gave an Activity of -16.8%.
`CCCCNc1nc2ccc(C(=O)NCCCc3ccccc3)cc2[nH]1` gave an Activity of -3.6%.
For `O=[N+]([O-])c1ccc2nc(Nc3ccc(Br)cc3)[nH]c2c1`, the Activity was -6.1%.
`Cc1ccc2nc(NC3CCCCC3)[nH]c2c1` showed an Activity of 7%.
For `CCCCNc1nc2cc(C(F)(F)F)cc(Br)c2[nH]1`, the Activity was 23.7%.
`CCCCNc1nc2ccc(I)cc2[nH]1` gave an Activity of -16.3%.
In the case of `CC(C)CNc1nc2ccc([N+](=O)[O-])cc2[nH]1`, the Activity is reported as 53.7%.
For `Clc1ccc2nc(NC3CCCCC3)[nH]c2c1`, the Activity was 38.2%.
`CCCNc1nc2ccc([N+](=O)[O-])cc2[nH]1` gave an Activity of 20%.
`CCCCCCNc1nc2ccc([N+](=O)[O-])cc2[nH]1` showed an Activity of 23.6%.
Work on `O=[N+]([O-])c1ccc2nc(Nc3ccccc3)[nH]c2c1` yielded an Activity of 41.9%.
In the case of `CCCCNC(=O)CNc1nc2ccc([N+](=O)[O-])cc2[nH]1`, the Activity is reported as 4.6%.
`COCCNc1nc2cccc([N+](=O)[O-])c2[nH]1` showed an Activity of -2.3%.
With `C#CCNc1nc2ccc([N+](=O)[O-])cc2[nH]1` the Activity was 3.4%.
Work on `O=[N+]([O-])c1ccc2nc(Nc3ccc(C(F)(F)F)cc3)[nH]c2c1` yielded an Activity of -30.8%.
`COC(=O)c1cccc2nc(NC3CCCCC3)[nH]c12` showed an Activity of 21.7%.
`CCCCCCCCNc1nc2ccc([N+](=O)[O-])cc2[nH]1` showed an Activity of 6.4%.
In the case of `CCCCNc1nc2cccc([N+](=O)[O-])c2[nH]1`, the Activity is reported as 1.2%.
Compound `CCCCNc1nc2cccc(C(=O)OC)c2[nH]1` has an Activity of 29.2%.
In the case of `Oc1ccc(-c2cc3cccnc3[nH]2)cc1`, the Activity is reported as 57.9%.
Compound `CCNc1nc2ccc(-c3cccc(OC)c3)cc2[nH]1` has an Activity of -12.8%.
`O=[N+]([O-])c1cccc2nc(NCc3ccccc3)[nH]c12` showed an Activity of 5.1%.
`CCCCNc1nc2ccc(C(=O)NCCc3ccccc3)cc2[nH]1` gave an Activity of 2.6%.
Compound `Brc1ccc2nc(NC3CCCCC3)[nH]c2c1` has an Activity of 43.7%.
Work on `CCCCNc1nc2ccc(Br)cc2[nH]1` yielded an Activity of 7.3%.
For `CC(C)Nc1nc2cccc([N+](=O)[O-])c2[nH]1`, the Activity was 1%.
`CCCCNc1nc2ccc(C(=O)OC)cc2[nH]1` gave an Activity of 2.9%.
`CCCCNc1nc2ccc(-c3cccc([N+](=O)[O-])c3)cc2[nH]1` gave an Activity of -20.6%.
`C#Cc1ccc2nc(NCCCC)[nH]c2c1` showed an Activity of -21.3%.
`O=[N+]([O-])c1ccc2nc(NC3CCCCC3)[nH]c2c1` gave an Activity of 68.1%.
In the case of `C=CCNc1nc2ccc([N+](=O)[O-])cc2[nH]1`, the Activity is reported as 4.7%.
Compound `CCCCNc1nc2ccc(C#C[Si](C)(C)C)cc2[nH]1` has an Activity of -18.5%.
With `O=[N+]([O-])c1ccc(Nc2nc3ccc([N+](=O)[O-])cc3[nH]2)cc1` the Activity was 3.6%.
For `CCCCNc1nc2ccc(C(=O)NCc3ccccc3)cc2[nH]1`, the Activity was 5%.
Compound `CCOC(=O)CNc1nc2ccc([N+](=O)[O-])cc2[nH]1` has an Activity of 15.3%.
For `CCNC(=O)CNc1nc2ccc([N+](=O)[O-])cc2[nH]1`, the Activity was 1.9%.
In the case of `CCCCNc1nc2ccc(-c3cccs3)cc2[nH]1`, the Activity is reported as -20.5%.
With `CCCCNc1nc2ccc(-n3cnnn3)cc2[nH]1` the Activity was -1.32%.
With `O=[N+]([O-])c1cccc2nc(NC3CCCCC3)[nH]c12` the Activity was 13%.
Compound `O=C(Nc1nc2ccc([N+](=O)[O-])cc2[nH]1)c1ccccc1` has an Activity of -21.3%.
`CCCCNc1nc2ccc(-c3cn(Cc4ccccc4)nn3)cc2[nH]1` gave an Activity of -10.5%.
With `CCNc1nc2ccc(Br)cc2[nH]1` the Activity was 10.4%.
`O=[N+]([O-])c1ccc2sc(Cl)nc2c1` gave an Activity of 0.1%.

System: not listed separately
Assay: Cytotoxicity against human FADD-deficient Jurkat I 2.1 cells assessed as reduction in cell viability at >10 uM measured after 24 hrs by MTS assay
Type: cell-based
Settings: jurkat i 2.1, 24 h
With `CC(C)CNc1nc2ccc([N+](=O)[O-])cc2[nH]1` the Activity was “Toxic”.
In the case of `O=[N+]([O-])c1ccc2nc(Nc3ccccc3)[nH]c2c1`, the Activity is reported as “Toxic”.
In the case of `O=[N+]([O-])c1ccc2nc(NC3CCCCC3)[nH]c2c1`, the Activity is reported as “Toxic”.

System: Jurkat
Assay: Protection against TRAIL-induced apoptosis in human Jurkat assessed as increase in cell viability at 20 uM measured after 24 hrs by MTS assay
Type: functional, cell-based
Settings: not given
With `CC(C)[C@H](NC(=O)OCc1ccccc1)C(=O)N[C@@H](C)C(=O)N[C@@H](CC(=O)O)C(=O)CF` (Cbz-Val-Ala-Asp-CH2F) the Activity was “inactive”.

System: Jurkat
Assay: Protection against staurosporine-induced apoptosis in human Jurkat assessed as increase in cell viability at 20 uM measured after 24 hrs by MTS assay
Type: functional, cell-based
Settings: not given
In the case of `CC(C)[C@H](NC(=O)OCc1ccccc1)C(=O)N[C@@H](C)C(=O)N[C@@H](CC(=O)O)C(=O)CF` (Cbz-Val-Ala-Asp-CH2F), the Activity is reported as “inactive”.
